Key:
Quadruplex DNA [1] = test: Stabilization of G-quadruplex c-KIT1 5-FAM-GGGAGGGCGCTGGGAGGAGGG-TAMRA-3 (unknown origin) assessed as change in melting temperature at 1 uM incubated for 1 hr in dark condition by FRET-based melting assay; type: nucleic-acid assay
Method in brief: (§1)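 FRET melting of dual-fluorophore-tagged oligonucleotides (200 nM) in 60 mM potassium cacodylate buffer, pH 7.4, with ligand at 1 μM; ΔTm taken against the ligand-free oligonucleotide Tm as control.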

Quadruplex DNA [2] = test: Stabilization of G-quadruplex VEGF 5-FAM-CGGGGCGGGCCGGGGGCGGGGT-TAMRA-3 (unknown origin) assessed as change in melting temperature at 1 uM incubated for 1 hr in dark condition by FRET-based melting assay; type: nucleic-acid assay; method in brief: as §1
Quadruplex DNA [3] = test: Stabilization of G-quadruplex h-TELO 5-FAM-TTGGGTTAGGGTTAGGGTTAGGGA-TAMRA-3 (unknown origin) assessed as change in melting temperature at 1 uM incubated for 1 hr in dark condition by FRET-based melting assay; type: nucleic-acid assay; method in brief: as §1
Quadruplex DNA [4] = test: Stabilization of G-quadruplex c-MYC 5-FAM-TGGGGAGGGTGGGGAGGGTGGGGAAGG-TAMRA- 3 (unknown origin) assessed as change in melting temperature at 1 uM incubated for 1 hr in dark condition by FRET-based melting assay; type: nucleic-acid assay; method in brief: as §1
Quadruplex DNA [5] = test: Stabilization of calf thymus […] ds DNA 5-FAM-CAATCGGATCGAATTCGATCCGATTG-TAMRA-3 assessed as change in melting temperature at 1 uM incubated for 1 hr in dark condition by FRET-based melting assay; type: nucleic-acid assay; conditions: Bos taurus; method in brief: as §1
Quadruplex DNA [6] = test: Stabilization of G-quadruplex BCL2 5-FAM-AGGGGCGGGCGCGGGAGGAAGGGGGCGGGAGCGGGGCTG-TAMRA-3 (unknown origin) assessed as change in melting temperature at 1 uM incubated for 1 hr in dark condition by FRET-based melting assay; type: nucleic-acid assay; method in brief: as §1
Quadruplex DNA [7] = test: Stabilization of G-quadruplex c-KIT2 5-FAM-GGGCGGGCGCGAGGGAGGGG-TAMRA-3 (unknown origin) assessed as change in melting temperature at 1 uM incubated for 1 hr in dark condition by FRET-based melting assay; type: nucleic-acid assay; method in brief: as §1
K562 [8] = test: Induction of DNA damage in human K562 cells assessed as cells exhibiting DNA damage at 5.5 uM incubated for 24 hrs by DNA damage assay (reference value: 10.8%); type: functional
K562 [9] = test: Attenuation of proto-oncogene expression in human c-KIT-positive K562 cells assessed as reduction in c-MYC oncogene expression at 2 uM measured after 24 hrs by qRT-PCR analysis relative to control; type: functional
Method in brief: (§2)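 K562 leukemia cells treated for 24 h. c-KIT, c-MYC and BCL-2 mRNA measured by qRT-PCR, with each gene normalized to 18s housekeeping gene expression. Reduction expressed relative to untreated cells.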

K562 [10] = test: Attenuation of proto-oncogene expression in human c-KIT-positive K562 cells assessed as reduction in c-KIT oncogene expression at 2 uM measured after 24 hrs by qRT-PCR analysis relative to control; type: functional; method in brief: as §2
[11] = Reduction of c-KIT protein expression in human K562 cells at 2 uM measured after 24 hrs by Western blotting analysis relative to control; type: functional
Method in brief: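 Lysates of treated K562 cells probed by Western blot for c-KIT protein, with GAPDH as housekeeping reference.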

[12] = Reduction of BCL-2 oncogene expression in human K562 cells transfected with BCL-2 plasmid construct assessed as reduction in luciferase expression at 4 uM measured after 36 hrs by luciferase reporter assay; type: functional
Method in brief: (§3)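 K562 cells transfected with luciferase-expressing plasmids carrying the promoter G-quadruplex sequence of c-KIT, c-MYC or BCL-2, then ligand-treated. Relative luciferase expression measured.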

[13] = Reduction of c-KIT oncogene expression in human K562 cells transfected with c-KIT plasmid construct assessed as reduction in luciferase expression at 2 uM measured after 36 hrs by luciferase reporter assay; type: functional; method in brief: as §3
K562 [14] = test: Induction of DNA damage in human K562 cells assessed as cells exhibiting DNA damage at 11 uM incubated for 24 hrs by DNA damage assay (reference value: 10.8%); type: functional
[15] = Reduction of c-KIT oncogene expression in human K562 cells transfected with c-KIT plasmid construct assessed as reduction in luciferase expression at 4 uM measured after 36 hrs by luciferase reporter assay; type: functional; method in brief: as §3
[16] = Reduction of c-MYC oncogene expression in human K562 cells transfected with c-MYC plasmid construct assessed as reduction in luciferase expression at 4 uM measured after 36 hrs by luciferase reporter assay; type: functional; method in brief: as §3
[17] = Reduction of c-MYC oncogene expression in human K562 cells transfected with c-MYC plasmid construct assessed as reduction in luciferase expression at 2 uM measured after 36 hrs by luciferase reporter assay; type: functional; method in brief: as §3
[18] = Reduction of BCL-2 oncogene expression in human K562 cells transfected with BCL-2 plasmid construct assessed as reduction in luciferase expression at 2 uM measured after 36 hrs by luciferase reporter assay; type: functional; method in brief: as §3
K562 [19] = test: Attenuation of proto-oncogene expression in human c-KIT-positive K562 cells assessed as reduction in c-KIT oncogene expression at 4 uM measured after 24 hrs by qRT-PCR analysis relative to control; type: functional; method in brief: as §2
K562 [20] = test: Attenuation of proto-oncogene expression in human c-KIT-positive K562 cells assessed as reduction in BCL-2oncogene expression at 4 uM measured after 24 hrs by qRT-PCR analysis relative to control; type: functional; method in brief: as §2
K562 [21] = test: Attenuation of proto-oncogene expression in human c-KIT-positive K562 cells assessed as reduction in BCL-2oncogene expression at 2 uM measured after 24 hrs by qRT-PCR analysis relative to control; type: functional; method in brief: as §2

Row | Structure (SMILES) | ΔTm (Quadruplex DNA [1]) | ΔTm (Quadruplex DNA [2]) | ΔTm (Quadruplex DNA [3]) | ΔTm (Quadruplex DNA [4]) | ΔTm (Quadruplex DNA [5]) | ΔTm (Quadruplex DNA [6]) | ΔTm (Quadruplex DNA [7]) | further results
1 | Nc1ccc(-n2cc(-c3ccc4oc5ccccc5c4c3)nn2)cc1 | < 6 °C | < 6 °C | < 6 °C | < 6 °C | < 6 °C | < 6 °C | < 6 °C | –
2 | NCCn1cc(-c2ccc3oc4ccccc4c3c2)nn1 | < 6 °C | < 6 °C | < 6 °C | < 6 °C | < 6 °C | < 6 °C | < 6 °C | –
3 | Nc1nc(CC(=O)Nc2nc(CC(=O)NCCCn3cc(-c4ccc5oc6ccccc6c5c4)nn3)cs2)cs1 | < 6 °C | < 6 °C | < 6 °C | < 6 °C | < 6 °C | < 6 °C | < 6 °C | –
4 | O=C(Nc1ccc(-n2cc(-c3ccc4[nH]c5ccccc5c4c3)nn2)cc1)C1CCCN1 (stereo not drawn) | < 5.5 °C | < 5.5 °C | < 5.5 °C | < 5.5 °C | < 5.5 °C | < 5.5 °C | < 5.5 °C | –
5 | Nc1ccc(-n2cc(-c3ccc4[nH]c5ccccc5c4c3)nn2)cc1 | < 5.5 °C | < 5.5 °C | < 5.5 °C | < 5.5 °C | < 5.5 °C | < 5.5 °C | < 5.5 °C | –
6 | NCCCCC(N)C(=O)Nc1ccc(-n2cc(-c3ccc4oc5ccccc5c4c3)nn2)cc1 (stereo not drawn) | < 6 °C | < 6 °C | < 6 °C | < 6 °C | < 6 °C | < 6 °C | < 6 °C | –
7 | Nc1nc(CC(=O)Nc2nc(CC(=O)NCCCn3cc(-c4ccc5[nH]c6ccccc6c5c4)nn3)cs2)cs1 | < 5.5 °C | < 5.5 °C | < 5.5 °C | < 5.5 °C | < 5.5 °C | < 5.5 °C | < 5.5 °C | –
8 | CN(C)CCCn1cc(-c2ccc3[nH]c4ccccc4c3c2)nn1 | < 5.5 °C | < 5.5 °C | < 5.5 °C | < 5.5 °C | < 5.5 °C | < 5.5 °C | < 5.5 °C | –
9 | NCCn1cc(-c2ccc3[nH]c4ccccc4c3c2)nn1 | < 5.5 °C | < 5.5 °C | < 5.5 °C | < 5.5 °C | < 5.5 °C | < 5.5 °C | < 5.5 °C | –
10 | CN(C)CCCn1cc(-c2ccc3oc4ccccc4c3c2)nn1 | < 6 °C | < 6 °C | < 6 °C | < 6 °C | < 6 °C | < 6 °C | < 6 °C | –
11 | O=C(Nc1ccc(-n2cc(-c3ccc4oc5ccccc5c4c3)nn2)cc1)C1CCCN1 (stereo not drawn) | < 6 °C | < 6 °C | < 6 °C | < 6 °C | < 6 °C | < 6 °C | < 6 °C | –
12 | NCCCCC(N)C(=O)Nc1ccc(-n2cc(-c3ccc4[nH]c5ccccc5c4c3)nn2)cc1 (stereo not drawn) | < 5.5 °C | < 5.5 °C | < 5.5 °C | < 5.5 °C | < 5.5 °C | < 5.5 °C | < 5.5 °C | –
13 | C[n+]1ccc(-c2c3nc(c(-c4cc[n+](C)cc4)c4ccc([nH]4)c(-c4cc[n+](C)cc4)c4nc(c(-c5cc[n+](C)cc5)c5ccc2[nH]5)C=C4)C=C3)cc1.[Cl-].[Cl-].[Cl-].[Cl-] [TMPYP4 CHLORIDE] | – | – | – | – | – | – | – | Activity (K562 [8]): 27.6%; inhibition at 2 µM (K562 [9]): 11%; inhibition at 2 µM (K562 [10]): 30%; inhibition at 2 µM [11]: 10%; inhibition at 4 µM [12]: 39.7%; inhibition at 2 µM [13]: 20.1%; Activity (K562 [14]): 30.3%; inhibition at 4 µM [15]: 34.1%; inhibition at 4 µM [16]: 45.3%; inhibition at 2 µM [17]: 24.4%; inhibition at 2 µM [18]: 20.7%; inhibition at 4 µM (K562 [19]): 48%; inhibition at 4 µM (K562 [20]): 45%; inhibition at 2 µM (K562 [21]): 37%

Reference: ChEMBL document CHEMBL5344453, “Selective Recognition of c-KIT 1 G-Quadruplex by Structural Tuning of Heteroaromatic Scaffolds and Side Chains” (ACS Med Chem Lett, 2024)
